Measurements gathered from unrelated publications.
Compare with care: the assays were run in different laboratories.
Target: Serine/threonine-protein kinase WNK3 (WNK3, Homo sapiens, UniProt Q9BYP7)

Compound | test | setting | remaining binding [%]
Cc1cnn2ncc(-c3ccnc(N(C)C)n3)c2c1 | binding | 1 µM | 85
CC1=C(C#N)[C@@H](c2ccc3[nH]nc(C)c3c2)C(C#N)=C(c2ccc(Cl)cc2)N1 | cell-free assay, competition with immobilised ligand | 1 µM | 100
Nc1ncc2c(n1)-c1c([nH]c3ccc(C#CC4CC4)cc13)CCCC2 | binding, competition with immobilised ligand | 1 µM | 89
O=C(c1ccc(Nc2ncc(Cl)c(-c3ccc(Cl)s3)n2)cc1)N1CCC(N2CCCC2)CC1 | binding, competition with immobilised ligand | 1 µM | 73
CC1CCCN1c1nccc(-c2cnn3ncccc23)n1 (stereo not shown) | binding | 1 µM | 100
CCN1CCN(Cc2ccc(C(=O)Nc3ccc(C)c(Oc4ccc5c(c4)CC(=O)N5)c3)cc2C(F)(F)F)CC1 | binding, competition with immobilised ligand | 1 µM | 100
C[C@@H](c1ccc(-n2cnc3c(N)ncnc32)cc1)N1CCc2nn(C)c(Cc3ccccc3)c2C1=O | binding, competition with immobilised ligand | 0.1 µM | 100
O=C(NCCCN1CCOCC1)c1ccc(Nc2ncc(Cl)c(-c3ccc(Cl)s3)n2)cc1 | binding, competition with immobilised ligand | 1 µM | 100
Cc1nccc(COC(=O)N2C[C@@H]3[C@@H](CNC(=O)c4ccc5[nH]nnc5c4)[C@@H]3C2)n1 | cell-free assay, competition with immobilised ligand | 1 µM | 91
N[C@@H]1CCN(c2nccc(-c3cnn4ncccc34)n2)C1 | binding | 1 µM | 98
CN([C@@H]1CCc2c(CC(=O)O)c3cc(S(C)(=O)=O)ccc3n2C1)S(=O)(=O)c1ccc(F)cc1 | cell-free assay, competition with immobilised ligand | 1 µM | 83
CN(C)c1nccc(-c2cnc3ncccn23)n1 | binding | 1 µM | 67
COc1cnc(Nc2cccc(S(N)(=O)=O)c2)nc1N1CCN(c2ccccc2)C(=O)C1 | binding, competition with immobilised ligand | 1 µM | 97
Cc1cc(-n2nc(Cc3cc(F)cc(C(F)(F)F)c3)nc2C)ccc1C(N)=O | cell-free assay, competition with immobilised ligand | 1 µM | 100
F[C@@H]1CCN(c2nccc(-c3cnn4ncccc34)n2)C1 | binding | 1 µM | 100
O=C(NCC1CCOCC1)c1n[nH]cc1NC(=O)c1c(F)cccc1F | binding, competition with immobilised ligand | 1 µM | 95
COc1ccc2c(c1)O[C@@H](c1ccc(OC)c(OC)c1)C[C@H]2NC(=O)C1(c2ccc3c(c2)OC(F)(F)O3)CC1 | cell-free assay, competition with immobilised ligand | 1 µM | 100
O=C(c1ccc(Nc2nccc(-c3cc4ccccc4s3)n2)cc1)N1CCC(N2CCCC2)CC1 | binding, competition with immobilised ligand | 1 µM | 100
CNCc1ccccc1-c1csc([C@H](C)Nc2nc(C)nc3cc(OC)c(OC)cc23)c1 | cell-free assay, competition with immobilised ligand | 1 µM | 98
CN(C)c1ncc(F)c(-c2cnn3ncccc23)n1 | binding | 1 µM | 90
Cn1nc(C(F)(F)F)cc1-c1cnc(N2CCc3cc(S(=O)(=O)Nc4c(F)cc(Cl)cc4F)cc(N4CCCC4=O)c32)nc1 | cell-free assay, competition with immobilised ligand | 1 µM | 97
CN(C)c1nccc(-c2cnn3ncccc23)n1 | binding | 1 µM | 100
